Data set [1] is described as follows: Drug recovery in feces of male Sprague-Dawley rat at 10 mg/kg, po administered as single dose via gavage measured after 168 hrs by liquid scintillation counting. The conditions noted are these: in vivo. Further details: dose 10 mg/kg, dosed compound name [14C]lixivaptan, route oral. The data set is classed as ADME, organism-based. The procedure, abridged: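 Intact SD rats (3/gender) dosed by gavage with [14C]drug 10 mg/kg (10 ml/kg, pluronic F68/water), housed in metabolism cages; urine and feces at 0-8, 8-24 h, then every 24 h to 7 days. Urine counted by LSC; feces homogenized 20% w/w in water, combusted, trapped CO2 counted; cage wash/debris included; % of dose.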

Data set [2] relates to Rattus norvegicus. As to the kind of experiment: Cmax as total radioactivity in female Sprague-Dawley rat plasma at 10 mg/kg, po administered as single dose. The data set is classed as ADME, organism-based. Further details: dose 10 mg/kg, dosed compound name [14C]lixivaptan, route oral. Particulars: in vivo. The procedure, abridged: (§1)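 Jugular-cannulated Sprague-Dawley rats (5/gender) were fasted 18 h and gavaged once with 10 mg/kg [14C]lixivaptan suspended in water/pluronic F68. K2EDTA blood was taken at 0.25–168 h, with donor blood replaced from 1 h on. Total radioactivity was read by LSC (ng-equiv/ml) and parent by validated LC-MS/MS. Noncompartmental Cmax, log-linear kel and trapezoidal AUC followed.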

The test system of data set [3] is Rattus norvegicus. The data set can be described thus: Drug level in female Sprague-Dawley rat plasma at 10 mg/kg, po administered as single dose via gavage measured after 1 hr by liquid scintillation counting. The data set is classed as ADME, organism-based. Further details: dose 10 mg/kg, dosed compound name [14C]lixivaptan, route oral. Particulars: in vivo. The procedure, abridged:
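Sprague-Dawley rats (9/gender) were fasted 18 h and gavaged once with [14C]lixivaptan at 10 mg/kg (10 ml/kg), about 29.8 µCi/mg, suspended in deionized water with pluronic F68. Plasma came by cardiac puncture under isoflurane at 1, 8 and 24 h (3/gender/time) and was extracted twice with 2 volumes of acetonitrile. C18 radio-HPLC with a flow scintillation detector gave percent of plasma radioactivity per peak.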

The subject of data set [4] is Canis familiaris. The data set can be described thus: Tmax as total radioactivity in male beagle dog plasma at 10 mg/kg, po administered as single dose by LC-MS/MS analysis. It counts as ADME, organism-based, Canis lupus familiaris. Further details: dose 10 mg/kg, dosed compound name [14C]lixivaptan, route oral. Particulars: in vivo. The gist of the method: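 Male beagles given 10 mg/kg [14C]drug oral suspension; jugular K2EDTA blood at 0.25-168 h. Parent by validated LC-MS/MS, total radioactivity by LSC; Tmax observed; t1/2 = 0.693/kel from terminal log-linear regression.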

Data set [5] deals with Homo sapiens. The data set can be described thus: Drug level in human plasma at 100 mg, po administered as single dose measured after 36 hrs by liquid scintillation counting. The data set is classed as ADME, organism-based. More on the design: dosed compound name [14C]lixivaptan. The conditions noted are these: in vivo. The gist of the method:
(§2)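 Healthy male volunteers fasted ≥10 h, given single oral 100 mg (200 µCi) [14C]drug as two 50-mg capsules with 250 ml water. Plasma (from ~50 ml blood) at 0.5, 2, 4, 8, 12, 24, 36 h, profiled per subject. Acetonitrile extraction, C18 radio-HPLC with 0.2% formic acid acetonitrile/water gradient, on-line radioactivity detection as % plasma radioactivity; ng-equiv/ml from % × total radioactivity.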

The nature of data set [6]: Drug recovery in bile of bile duct-cannulated female Sprague-Dawley rat at 10 mg/kg, po administered as single dose via gavage measured 0 to 48 hrs by liquid scintillation counting. The data set is classed as ADME, organism-based. Further details: dose 10 mg/kg, dosed compound name [14C]lixivaptan, route oral. Particulars: in vivo. The gist of the method:
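Bile-duct cannulated SD rats (n=5) got single gavage of [14C]drug 10 mg/kg as pluronic F68/water suspension. Bile collected on wet ice at 0-4, 4-8, 8-24, 24-48 h; drinking water supplemented with bile salts and electrolytes. Duplicate aliquots counted by liquid scintillation; expressed as % of dose.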

Data set [7] has as its system Canis familiaris. The data set can be described thus: Drug recovery in cage wash/debris of male beagle dog at 10 mg/kg, po administered as single dose via gavage measured after 168 hrs by liquid scintillation counting. Further details: dose 10 mg/kg, dosed compound name [14C]lixivaptan, route oral. The conditions noted are these: in vivo. The data set is classed as ADME, organism-based, Canis lupus familiaris. The procedure, abridged: (§3)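 Four male beagles got 10 mg/kg (2 ml/kg) [14C]drug suspension (5.0 mg/ml, pluronic F68/water, 1.04 µCi/mg) by gavage. Urine and feces collected over dry ice at 0-8, 8-24 h, then every 24 h to 7 days; urine by LSC, fecal homogenates combusted then LSC; cage wash/debris included; % of dose.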

A short description of data set [8]: Drug recovery in feces of male beagle dog at 10 mg/kg, po administered as single dose via gavage measured after 168 hrs by liquid scintillation counting. The data set is classed as ADME, organism-based, Canis lupus familiaris. Further details: dose 10 mg/kg, dosed compound name [14C]lixivaptan, route oral. Particulars: in vivo. The procedure, abridged: as §3

For data set [9], the system named is Rattus norvegicus. As to the kind of experiment: Total drug recovery in bile duct-cannulated male Sprague-Dawley rat at 10 mg/kg, po administered as single dose via gavage measured from 0 to 48 hrs by liquid scintillation counting. The conditions noted are these: in vivo. More on the design: dose 10 mg/kg, dosed compound name [14C]lixivaptan, route oral. The data set is classed as ADME, organism-based. The procedure, abridged:
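Male BDC rats (n=5) given oral [14C]drug as a suspension in deionized water with pluronic F68 (10 ml/kg). Drinking water supplemented with bile salts, NaCl and KCl. Bile collected on wet ice at 0-4, 4-8, 8-24 and 24-48 h. Duplicate aliquots counted by LSC; recovery expressed as % of dose in bile.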

The subject of data set [10] is Rattus norvegicus. As to the kind of experiment: Cmax as total radioactivity in male Sprague-Dawley rat plasma at 10 mg/kg, po administered as single dose via gavage by LC-MS/MS analysis. It counts as ADME, organism-based. Further details: dose 10 mg/kg, dosed compound name [14C]lixivaptan, route oral. Particulars: in vivo. The gist of the method:
as §1

Data set [11] concerns Rattus norvegicus. The data set can be described thus: Half life as total radioactivity in female Sprague-Dawley rat plasma at 10 mg/kg, po administered as single dose via gavage by LC-MS/MS analysis. More on the design: dose 10 mg/kg, dosed compound name [14C]lixivaptan, route oral. Particulars: in vivo. It counts as ADME, organism-based. The procedure, abridged:
(§4)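 Jugular-vein cannulated SD rats (5/gender) given gavage [14C]drug 10 mg/kg in pluronic F68/water; K2EDTA blood 0.25-168 h with donor blood replacement. Parent by validated LC-MS/MS, radioactivity by LSC; Tmax observed; t1/2 = 0.693/kel by terminal log-linear regression.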

For data set [12], the system named is Rattus norvegicus. As to the kind of experiment: Tmax as total radioactivity in female Sprague-Dawley rat plasma at 10 mg/kg, po administered as single dose via gavage by LC-MS/MS analysis. Further details: dose 10 mg/kg, dosed compound name [14C]lixivaptan, route oral. It counts as ADME, organism-based. The conditions noted are these: in vivo. The gist of the method: as §4

A short description of data set [13]: Retention time of the compound by HPLC analysis. The data set is classed as physicochemical. More on the design: dosed compound name [14C]lixivaptan.
For data set [14], the system named is Rattus norvegicus. The data set can be described thus: AUC(0 to t) as total radioactivity in female Sprague-Dawley rat plasma at 10 mg/kg, po administered as single dose via gavage by LC-MS/MS analysis. The data set is classed as ADME, organism-based. More on the design: dose 10 mg/kg, dosed compound name [14C]lixivaptan, route oral. Particulars: in vivo. The procedure, abridged: as §1

Data set [15] relates to Rattus norvegicus. As to the kind of experiment: AUC(0 to infinity) as total radioactivity in male Sprague-Dawley rat plasma at 10 mg/kg, po administered as single dose via gavage […]. The conditions noted are these: in vivo. The data set is classed as ADME, organism-based. More on the design: time infinity, dose 10 mg/kg, dosed compound name [14C]lixivaptan, route oral. The procedure, abridged: as §1

A short description of data set [16]: Drug recovery in feces of human at […], po administered as single dose measured after 168 hrs by liquid scintillation counting. It counts as ADME, organism-based. Further details: dosed compound name [14C]lixivaptan, route oral. The conditions noted are these: in vivo. The procedure, abridged: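 Healthy male volunteers given single oral 100 mg (200 µCi) [14C]drug capsules after ≥10 h fast. Urine at 0-4, 4-8, 8-12, 12-24 h then 24-h intervals; feces as passed, to 168 h. Urine LSC; feces homogenized in water, combusted, LSC; % of dose.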

For data set [17], the system named is Homo sapiens. The data set can be described thus: AUC in human at 100 mg, po qd for 7 days. The data set is classed as ADME, organism-based, Plasma. More on the design: dosed compound name [14C]lixivaptan. Particulars: in vivo, 168 h.
The subject of data set [18] is Homo sapiens. As to the kind of experiment: Drug level in human plasma at 100 mg, po administered as single dose measured after 24 hrs by liquid scintillation counting. The data set is classed as ADME, organism-based. Further details: dosed compound name [14C]lixivaptan. The conditions noted are these: in vivo. The gist of the method: as §2
Data set [19] has as its system Rattus norvegicus. As to the kind of experiment: Total drug recovery in bile duct-cannulated female Sprague-Dawley rat at 10 mg/kg, po administered as single dose via gavage measured 0 to 48 hrs by liquid scintillation counting. It counts as ADME, organism-based. Particulars: in vivo. More on the design: dose 10 mg/kg, dosed compound name [14C]lixivaptan, route oral.

Data set [20] has as its system Homo sapiens. The data set can be described thus: AUC(0 to t) as total radioactivity in human plasma at 100 mg, po administered as single dose by LC-MS/MS analysis. Further details: dosed compound name [14C]lixivaptan. The conditions noted are these: in vivo. It counts as ADME, organism-based. The procedure, abridged: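 Fasted healthy males took one oral 100 mg (200 µCi) [14C]lixivaptan dose. Plasma was drawn from predose to 144 h. Total radioactivity was measured by LSC and converted to ng-equiv/ml via the dose specific activity; lixivaptan by validated LC-MS/MS. Noncompartmental analysis: Cmax observed; kel by log-linear regression; AUC0-t by linear trapezoid; extrapolation as Cest/kel.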

For data set [21], the system named is Homo sapiens. The data set can be described thus: Drug level in human plasma at 100 mg, po administered as single dose measured after 0.5 hrs by liquid scintillation counting. It counts as ADME, organism-based. Further details: dosed compound name [14C]lixivaptan. The conditions noted are these: in vivo. The procedure, abridged: as §2

For the compound `Cc1ccc(F)cc1[14C](=O)Nc1ccc(C(=O)N2Cc3cccn3Cc3ccccc32)c(Cl)c1`, the Radiolabel recovery in [1] came to 91%; in [6] it was 70.5%; in the data set with Canis familiaris [7], 4.9%; in [8], 83.1%; in the data set on Rattus norvegicus [9] it was 65.4%; in data set [16], 63.7%. In the data set with Rattus norvegicus [19], this compound had a Radiolabel recovery of 70.5%. For the same compound, the Cmax in the data set on Rattus norvegicus [2] was found to be 1960 ngequiv/ml; in the data set with Rattus norvegicus [10], 2820 ngequiv/ml. In addition, the Compound recovery in the data set on Rattus norvegicus [3] turned out to be 29.9%; with Homo sapiens [5], 3.6%; with Homo sapiens [18], 5.5%; with Homo sapiens [21], 43.5%. Moreover, the Tmax came to 1.8 h in the data set with Canis familiaris [4] and 1.4 h in the data set with Rattus norvegicus [12]. For the same compound, in the data set on Rattus norvegicus [11], the t1/2 came out at 33.6 h. The compound also had a Retention_time in data set [13] of 34.3 min. Further, the AUCt with Rattus norvegicus [14] is reported as 36700 ng.Eq.hr/ml; with Homo sapiens [20] it was 24700 ng.Eq.hr/ml. In addition, the AUC with Rattus norvegicus [15] worked out at 67100 ng.Eq.hr/ml; in the data set on Homo sapiens [17], 1860 ng.Eq.hr/ml.

A word on the Tmax: it is the time from dosing to the highest level.

These data come from ChEMBL document CHEMBL3525987, “Assessment of exposure of metabolites in preclinical species and humans at steady state from the single-dose radiolabeled absorption, distribution, metabolism, and excretion studies: a case study” (Drug Metab Dispos, 2012).
